A short description of data set [1]: Drug distribution in mouse liver at 10 mg/kg, po incubated for 3 hrs by UPLC-MS/MS analysis. The data set is classed as ADME, organism-based. To be noted: read-out: Drug uptake. An outline of the steps: (§1)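 Oral dosing in mice and rats; compound measured in plasma and liver by UPLC-MS/MS at each time point, n = 3 (mean ± SD). LPR is mean liver concentration divided by mean plasma concentration.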

Data set [2] relates to Hepatitis C virus. The data set is described as follows: Antiviral activity against Hepatitis C virus subtype 1b Con1 replicon expressing NS5A L31W mutant infected in human HuH7 cells assessed as reduction in viral replication incubated for 3 days by luciferase reporter gene assay. The following applies: subtype 1b Con1, Huh-7, 72 h. The data set is classed as functional, organism-based, Hepacivirus hominis. An outline of the steps: (§2)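 NS5A resistance-associated variants introduced into GT1a-H77 or GT1b-Con1 replicons. In transient assays, each variant replicon was electroporated into a Huh-7-derived cell line. Inhibition measured as drop in luciferase signal. Percent inhibition computed per concentration; EC50 from 4-parameter logistic nonlinear fit. Fold resistance is variant EC50 relative to the matching reference replicon.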

The test system of data set [3] is Hepatitis C virus. The data set is described as follows: Resistance index, ratio of EC50 for Hepatitis C virus subtype 1a H77 subgenomic replicon expressing NS5A L31V mutant infected in human HuH7 cells to EC50 for Hepatitis C virus subtype 1a H77 subgenomic replicon expressing NS5A infected in human HuH7 cells. It counts as functional, Hepacivirus hominis. Background: Replicon systems follow genome replication, usually without infectious particles.

The nature of data set [4]: Ratio of drug distribution in mouse liver to drug distribution in mouse plasma measured after 3 hrs by UPLC-MS/MS analysis. It counts as ADME, cell-free. An outline of the steps:
as §1

Data set [5] is described as follows: Drug distribution in rat liver at 10 mg/kg, po incubated for 3 hrs by UPLC-MS/MS analysis. To be noted: read-out: Drug uptake. It counts as ADME, organism-based. An outline of the steps:
as §1

Data set [6] can be described thus: Metabolic stability in rat liver microsomes assessed as compound remaining at 1 uM incubated for 60 mins by UPLC-MS/MS analysis. The data set is classed as ADME, Microsome. The following applies: read-out: Stability. An outline of the steps: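 Pooled mouse, rat or human liver microsomes (0.5 mg/mL) with 1 μM compound, 1 mM NADPH, 5 mM MgCl₂ and 100 mM potassium phosphate pH 7.4. Pre-incubated 5 min at 37 °C, started with NADPH, then run 60 min at 37 °C. Quenched with ice-cold acetonitrile containing internal standard; parent remaining measured by UPLC-MS/MS.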
A general note: Liver microsomes are vesicles of endoplasmic reticulum, rich in cytochrome P450 enzymes.

Data set [7] deals with Hepatitis C virus. The data set is described as follows: Antiviral activity against Hepatitis C virus subtype 2a subgenomic replicon expressing NS5A infected in human HuH7 cells assessed as reduction in viral replication incubated for 3 days by luciferase reporter gene assay. It counts as functional, organism-based, Hepacivirus hominis. The following applies: Huh-7, 72 h.

Data set [8] in a line: Ratio of drug distribution in rat liver to drug distribution in rat plasma measured after 0.5 hrs by UPLC-MS/MS analysis. The data set is classed as ADME, cell-free. An outline of the steps: as §1
Data set [9] relates to Hepatitis C virus. The data set is described as follows: Antiviral activity against Hepatitis C virus subtype 1b Con1 subgenomic replicon expressing NS5A infected in human HuH7 cells assessed as reduction in viral replication incubated for 3 days by luciferase reporter gene assay. To be noted: subtype 1b Con1, Huh-7, 72 h. The data set is classed as functional, organism-based, Hepacivirus hominis. An outline of the steps:
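HCV replicon cell assay; inhibition of replication read as decrease in luciferase signal. Percent inhibition computed at each compound concentration; EC50 (pM) from nonlinear regression fit to a 4-parameter logistic equation. Values are means of triplicate wells, with each experiment run at least twice.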

A short description of data set [10]: Half life in dog at 5 mg/kg, po by UPLC-MS/MS analysis. It counts as ADME, organism-based, Canis lupus familiaris. To be noted: in vivo.
The nature of data set [11]: Drug distribution in rat plasma at 10 mg/kg, po incubated for 3 hrs by UPLC-MS/MS analysis. The data set is classed as ADME, organism-based. The method, boiled down:
as §1

For data set [12], the system named is Hepatitis C virus. The data set is described as follows: Antiviral activity against Hepatitis C virus subtype 1a H77 subgenomic replicon expressing NS5A Y93C mutant infected in human HuH7 cells assessed as reduction in viral replication incubated for 3 days by luciferase reporter gene assay. The following applies: subtype 1a H77, Huh-7, 72 h. It counts as functional, organism-based, Hepacivirus hominis. The method, boiled down: as §2

The test system of data set [13] is Hepatitis C virus. The experiment in a line: Resistance index, ratio of EC50 for Hepatitis C virus subtype 1b Con1 subgenomic replicon expressing NS5A P32L mutant infected in human HuH7 cells to EC50 for Hepatitis C virus subtype 1b Con1 subgenomic replicon expressing NS5A infected in human HuH7 cells. It counts as functional, Hepacivirus hominis.
A short description of data set [14]: Toxicity in mouse assessed as reduction in body weight at 300 mg/kg, po administered for 14 days and measured on day 14. It counts as organism-based. To be noted: in vivo, 336 h. An outline of the steps: (§3)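 Mice randomised after acclimation into two groups of 5 males and 5 females. Compound at 300 mg/kg or vehicle alone given once daily by oral gavage for 14 days. Clinical signs observed daily. Body weight and food intake recorded on day 1, then twice weekly. Animals killed after the 14th dose.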

Data set [15] is described as follows: Cmax in mouse at 10 mg/kg, po by UPLC-MS/MS analysis. The data set is classed as ADME, organism-based. Further details: dose 10 mg/kg, route oral. The following applies: in vivo. An outline of the steps:
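Overnight-fasted mice given a single 10 mg/kg oral dose in 2:2:96 (v/v) alcohol : Tween 80 : glucose injection. Plasma levels by UPLC-MS/MS. Bioavailability derived against a 2 mg/kg iv arm using the same formulation diluted 2.5 times with 10% glucose injection.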

In data set [16] the test system is Hepatitis C virus. The experiment in a line: Antiviral activity against Hepatitis C virus subtype 1a H77 subgenomic replicon expressing NS5A L31V mutant infected in human HuH7 cells assessed as reduction in viral replication incubated for 3 days by luciferase reporter gene assay. It counts as functional, organism-based, Hepacivirus hominis. To be noted: subtype 1a H77, Huh-7, 72 h. An outline of the steps: as §2

Data set [17] is described as follows: Toxicity in mouse assessed as effect on hematological parameters at 300 mg/kg, po administered for 14 days and measured on day 14. The data set is classed as organism-based. The following applies: in vivo, 336 h. An outline of the steps: as §3
Data set [18] in a line: Ratio of drug distribution in rat liver to drug distribution in rat plasma measured after 8 hrs by UPLC-MS/MS analysis. It counts as ADME, cell-free. An outline of the steps:
as §1

SMILES strings stand for the structures.

On to `COC(=O)N[C@H](C(=O)N1CCC[C@H]1C(=O)Nc1ccc([C@@H]2CC[C@@H](c3ccc(NC(=O)[C@@H]4CCCN4C(=O)[C@@H](NC(=O)OC)[C@@H](C)OC)cc3)N2c2cc(F)c(N3CC[Si](C)(C)CC3)c(F)c2)cc1)[C@@H](C)OC`, for which the results for the concentration at 3 h in data set [1], in data set [5] and in data set [11] were 1580 ng/g, 1110 ng/g and 45.2 ng/mL, respectively. For the same molecule, the EC50 is 0.0191 nM in the data set with Hepatitis C virus [2]; 0.00038 nM with Hepatitis C virus [7]; 0.0017 nM in the data set with Hepatitis C virus [9]; > 0.25 nM in the data set on Hepatitis C virus [12]; 0.027 nM with Hepatitis C virus [16]. Further, the “Ratio EC50” value worked out at 23 in the data set on Hepatitis C virus [3] and 1 with Hepatitis C virus [13]. Besides, the concentration ratio (Kp) at 3 h in [4] is 24.6. The remaining at 1 h, 1 µM in data set [6] came to 76.3%. Further, in data set [8], the partition ratio (Kp) at 0.5 h was determined as 2.7. Further, the half-life in data set [10] is 21.2 h. Also, the Activity result in data set [14] and in data set [17] was “Non-Toxic” throughout. For the same molecule, the Cmax in data set [15] turned out to be 454 ng/mL. Moreover, the Kp at 8 h in [18] was found to be 10.7.

As usually defined, the EC50 is the concentration that produces a half-maximal response. As usually defined, the Kp is the ratio of the level in a tissue or fluid to that in plasma or blood. The term half-life denotes how long it takes for the measured level to halve. The low end stands for rapid decline, the high end for slow decline. By Cmax is commonly meant the maximum level reached in the sampled fluid or tissue.

The record behind these values is ChEMBL document CHEMBL4402601, “Discovery of a Silicon-Containing Pan-Genotype Hepatitis C Virus NS5A Inhibitor” (J Med Chem, 2020).
